Activity calls are given as the source filed them. The rule behind the calls is not given here.
How the values were obtained:
A549 [1] = experiment: Effect on STAT-1 phosphorylation in human A549 cells assessed as increase in IL1-beta, TNF-alpha and IFN-gamma-induced phosphorylation at 50 ug/ml after 15 to 30 mins by Western immunoblotting analysis; type: functional, cell-based
In short: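 A549 cells starved 24 h in serum- and antibiotic-free medium, treated with cytokine mix (IL-1β, TNF-α, IFN-γ) ± rifampin; total lysates immunoblotted (10% SDS-PAGE, PVDF) with rabbit anti-phospho-STAT-1; ECL detection with densitometry.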

A549 [2] = experiment: Effect on p38 phosphorylation in human A549 cells assessed as increase in IL1-beta, TNF-alpha and IFN-gamma-induced phosphorylation at 50 ug/ml after 15 to 30 mins by Western immunoblotting analysis; type: functional, cell-based
In short: (§1)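 A549 cells serum/antibiotic-starved 24 h, then given cytokine mix (IL-1β, TNF-α, IFN-γ) with or without rifampin (50 μg/ml); total lysates at 15, 30, 60 min; 20–30 μg protein on 10% SDS-PAGE, immunoblotted for phospho-ERK1/2, phospho-JNK, phospho-p38 and total forms; ECL detection, densitometry.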

A549 [3] = experiment: Effect on JNK phosphorylation in human A549 cells assessed as increase in IL1-beta, TNF-alpha and IFN-gamma-induced phosphorylation at 50 ug/ml after 15 to 30 mins by Western immunoblotting analysis; type: functional, cell-based; in short: as §1
A549 [4] = experiment: Effect on ERK1/2 phosphorylation in human A549 cells assessed as increase in IL1-beta, TNF-alpha and IFN-gamma-induced phosphorylation at 50 ug/ml after 15 to 30 mins by Western immunoblotting analysis; type: functional, cell-based; in short: as §1
[5] = molecular target: Nitric oxide synthase, inducible (Homo sapiens) (UniProt P35228); experiment: Effect on iNOS in human A549 cells assessed as increase in iNOS mRNA expression at 50 ug/ml after 19 hrs by TaqMan real-time RT-PCR relative to control; type: cell-based
In short: (§2)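 A549 cells starved 24 h, then 19 h with cytokine mix (100 ng/ml each) ± rifampin 10 or 50 μg/ml (DMSO stock diluted ≥1:1,000); 2 μg total RNA reverse transcribed (random hexamers), iNOS by TaqMan real-time RT-PCR normalized to β-actin; medium-only control set to 1; four experiments, mean ± SEM.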

A549 [6] = experiment: Induction of iNOS expression in human A549 cells at 25 to 50 ug/ml by Western blot analysis in presence of IFN-gamma; type: functional, cell-based
In short: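 A549 cells starved 24 h, then given rifampin with IFN-γ, each agent alone, or cytokine mix; total cell extracts prepared 20 h after stimulation and immunoblotted with rabbit anti-iNOS, ECL detection.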

A549 [7] = experiment: Induction of iNOS expression in human A549 cells at 25 to 50 ug/ml by Western blot analysis; type: functional, cell-based
A549 [8] = experiment: Induction of NF-kappaB activation in human A549 cells assessed as fold increase in NF-kappaB/DNA binding at 50 ug/ml by electrophoretic mobility shift assay; type: functional, cell-based
In short: (§3)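 Nuclear extracts from A549 cells 2 h after cytokine mix (IL-1β, TNF-α, IFN-γ) ± rifampin 50 μg/ml; 2 μl extract bound to biotin-labeled NF-κB consensus probe, 5% native PAGE in TBE, streptavidin-HRP chemiluminescence; specificity checked with cold NF-κB oligonucleotide.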

A549 [9] = experiment: Induction of NF-kappaB activation in IL1-beta, TNF-alpha and IFN-gamma-stimulated human A549 cells assessed as fold increase in NF-kappaB/DNA binding at 50 ug/ml by electrophoretic mobility shift assay; type: functional; in short: as §3
A549 [10] = experiment: Effect on NF-kappaB activation in human A549 cells assessed as degradation of inhibitory subunit IkappaB after 30 mins at 50 ug/ml by Western blot analysis; type: functional, cell-based
In short: (§4)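 A549 cells (2 × 10⁶/dish) starved 24 h, then exposed to cytokine mix (100 ng/ml each) ± rifampin 50 μg/ml, or rifampin alone; lysates taken over time (30 min to 3 h), 20–30 μg protein immunoblotted for IκB, ECL detection, densitometry; three experiments.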

A549 [11] = experiment: Effect on NF-kappaB activation in 100 ng/ml IL-1beta, TNF-alpha and IFN-gamma-stimulated human A549 cells assessed as degradation of inhibitory subunit IkappaB measured upto 3 hrs at 50 ug/ml by Western blot analysis; type: functional, cell-based; in short: as §4
A549 [12] = experiment: Effect on NF-kappaB activation in 100 ng/ml IL-1beta, TNF-alpha and IFN-gamma-stimulated human A549 cells assessed as degradation of inhibitory subunit IkappaB at 50 ug/ml by Western blot analysis; type: functional, cell-based; in short: as §4
A549 [13] = experiment: Effect on iNOS expression in human A549 cells assessed as fold increase in 100 ng/ml IL1-beta, TNF-alpha and IFN-gamma-stimulated iNOS mRNA expression at 50 ug/ml after 19 hrs by TaqMan real-time RT-PCR relative to control; type: functional; in short: as §2
A549 [14] = experiment: Effect on iNOS expression in human A549 cells assessed as fold increase in 100 ng/ml IL1-beta, TNF-alpha and IFN-gamma-stimulated iNOS mRNA expression at 10 ug/ml after 19 hrs by TaqMan real-time RT-PCR relative to control; type: functional; in short: as §2
A549 [15] = experiment: Reduction in PPARgamma expression in human A549 cells assessed as increase in 100 ng/ml IL1-beta, TNF-alpha and IFN-gamma-induced PPARgamma down regulation normalized to beta-actin expression level at 50 ug/ml by Western blot analysis; type: functional, cell-based
In short: (§5)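 A549 cells starved 24 h, then 24 h with medium, cytokine mix (100 ng/ml each), or mix plus graded rifampin; whole-cell extracts immunoblotted with mouse anti-PPARγ, signal normalized to β-actin by densitometry; five experiments, mean ± SEM, unpaired t test.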

A549 [16] = experiment: Effect on PPARgamma expression in human A549 cells assessed as decrease in PPARgamma expression normalized to beta-actin expression level at 50 ug/ml by Western blot analysis; type: functional, cell-based; in short: as §5
HT-29 = experiment: Effect on iNOS expression in human HT-29 cells assessed as increase in 100 ng/ml IL1-beta, TNF-alpha and IFN-gamma-stimulated iNOS […] expression normalized to beta-actin expression level at 10 to 50 ug/ml after 24 hrs by Western blot analysis; type: functional, cell-based
DLD-1 = experiment: Effect on iNOS expression in human DLD1 cells assessed as increase in 100 ng/ml IL1-beta, TNF-alpha and IFN-gamma-stimulated iNOS […] expression normalized to beta-actin expression level at 10 to 50 ug/ml after 24 hrs by Western blot analysis; type: functional, cell-based
[17] = Cmax in serum of human patient undergoing fibre-optic bronchoscopy at 600 mg, po administered as single dose; type: ADME, organism-based; design: dose 600 mg, route oral

Chain of Nitric oxide synthase, inducible (Homo sapiens) (P35228 whole entry): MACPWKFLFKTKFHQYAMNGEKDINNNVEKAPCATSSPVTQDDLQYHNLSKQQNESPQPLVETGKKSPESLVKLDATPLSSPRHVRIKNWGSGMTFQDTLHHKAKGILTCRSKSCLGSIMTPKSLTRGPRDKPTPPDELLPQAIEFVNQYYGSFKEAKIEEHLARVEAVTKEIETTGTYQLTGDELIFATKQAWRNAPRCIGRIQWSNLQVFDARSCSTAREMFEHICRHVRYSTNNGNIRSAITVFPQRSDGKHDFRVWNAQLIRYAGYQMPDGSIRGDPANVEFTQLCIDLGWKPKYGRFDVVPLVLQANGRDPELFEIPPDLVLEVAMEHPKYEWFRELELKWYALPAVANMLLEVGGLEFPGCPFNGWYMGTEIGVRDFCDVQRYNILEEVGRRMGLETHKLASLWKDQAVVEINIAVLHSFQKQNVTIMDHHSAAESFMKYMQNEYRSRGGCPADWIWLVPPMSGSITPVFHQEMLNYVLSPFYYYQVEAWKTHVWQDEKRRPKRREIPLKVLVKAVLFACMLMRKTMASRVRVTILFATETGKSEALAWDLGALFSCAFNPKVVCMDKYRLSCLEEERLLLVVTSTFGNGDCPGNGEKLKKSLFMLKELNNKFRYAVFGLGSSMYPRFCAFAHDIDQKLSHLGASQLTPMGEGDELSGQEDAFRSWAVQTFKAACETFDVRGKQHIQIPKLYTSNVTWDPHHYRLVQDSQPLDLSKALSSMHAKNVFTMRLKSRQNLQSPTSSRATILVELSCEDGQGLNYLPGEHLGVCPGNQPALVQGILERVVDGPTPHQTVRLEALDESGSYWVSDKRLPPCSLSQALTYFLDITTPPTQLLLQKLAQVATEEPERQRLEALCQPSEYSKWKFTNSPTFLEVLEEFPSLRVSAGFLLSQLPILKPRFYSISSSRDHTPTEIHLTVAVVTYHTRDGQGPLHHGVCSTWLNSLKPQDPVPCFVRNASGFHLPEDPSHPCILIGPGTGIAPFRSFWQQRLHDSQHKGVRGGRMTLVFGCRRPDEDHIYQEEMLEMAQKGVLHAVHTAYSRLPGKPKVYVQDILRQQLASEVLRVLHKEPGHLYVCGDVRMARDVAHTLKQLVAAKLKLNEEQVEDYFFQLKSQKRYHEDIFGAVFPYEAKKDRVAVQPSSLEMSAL

With `CO[C@H]1/C=C/O[C@@]2(C)Oc3c(C)c(O)c4c(O)c(c(/C=N/N5CCN(C)CC5)c(O)c4c3C2=O)NC(=O)/C(C)=C\C=C\[C@H](C)[C@H](O)[C@@H](C)[C@@H](O)[C@@H](C)[C@H](OC(C)=O)[C@@H]1C` [RIFAMPIN] the Activity (A549 [1]) was “inactive”, the Activity (A549 [2]) was “inactive” and the Activity (A549 [3]) was “inactive”. For the same compound, the Activity (A549 [4]) was “inactive”, the Activity [5] was “inactive” and the Activity (A549 [6]) was “Active”. For the same compound, the Activity (A549 [7]) was “inactive”, the Activity (A549 [8]) was “Active” and the “fold change (FC)” value (A549 [9]) was 2.1. The Activity (A549 [10]) was “Active”, the Activity (A549 [11]) was “Active” and the Activity (A549 [12]) was “Active”. The “fold change (FC)” value (A549 [13]) was 4, the “fold change (FC)” value (A549 [14]) was 1.9 and the Activity (A549 [15]) was “Active”. The Activity (A549 [16]) was “inactive”, the Activity (HT-29) was “Dose-dependent effect” and the Activity (DLD-1) was “inactive”. It also gave a Cmax [17] of 15000 ng/mL.
